Here are results for 5 molecules from PMC11365375 (Acta Pharmaceutica Sinica. B, 2024).

The test system of data set [1] is DOT1L^R231Q mediated H3K79me2 level in H460^R231Q cells. Briefly: Quantitative Western blot analysis of H3K79me2 level in H460^R231Q cells. In kind it is cell-based, human. In short, it runs like this:
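H460^R231Q cells were treated with test compound, and histones were extracted with a total histone extraction kit; protein was quantified by BCA. Extracts were resolved on 8–15% SDS-PAGE, transferred to PVDF and probed for H3K79me2 and histone H3, with ECL/X-ray film detection. Band densities were quantified, and H3K79me2 was normalised to H3. The dimethylation index was the compound value divided by the SGC0946 (positive control) value.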

The next data set deals with H460^R231Q cells. Briefly: Cell proliferation assay. In kind it is cell-based, human. The settings on record: Homo sapiens, 72 h, read-out: H460^R231Q (IC50, μmol/L). In short, it runs like this:
(§1)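 Human NCI-H460 NSCLC cells engineered to express wild-type or R231Q DOT1L (aa 1–416) were grown in RPMI 1640 with 10% FBS. Cells were seeded in 96-well plates and exposed to a range of test compound concentrations for 72 h at 37 °C, 5% CO₂. Growth was read by CCK-8 on a plate reader, and IC50 values were derived from the dose–response.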

The subject of another data set is H460^WT cells. Briefly: Cell proliferation assay. In kind it is cell-based. The conditions noted are these: Homo sapiens, 72 h, read-out: H460^WT (IC50, μmol/L). The procedure, abridged:
as §1

For data set [2] the following is noted: cited from earlier work.
Data set [3] relates to H3K27me3, H3K9me2, H3K4me1 and H3K36me2 levels. Briefly: WB analysis of common histone H3 modifications in H460^R231Q cells. The conditions noted are these: Fig. 7. In kind it is cell-based, human. The procedure, abridged: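 H460^R231Q cells were treated with test compound alongside an SGC0946 positive control. Histone extracts (or RIPA lysates with protease/phosphatase inhibitors) were quantified by BCA, separated on 8–15% SDS-PAGE and blotted to PVDF. Blots were probed for H3K27me3, H3K9me2, H3K4me1 and H3K36me2 and detected by ECL on X-ray film. Membranes were stripped and reprobed for proteins of similar size.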

For a further data set, the target named is DOT1L^WT (Homo sapiens, UniProt Q8TEK3). In words: DOT1L^WT methyltransferase assay. The class given is biochemical. The procedure, abridged:
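Commercial wild-type DOT1L was preincubated with test compound, 1% DMSO vehicle or SGC0946 positive control for 15 min at 25 °C. Nucleosomes plus SAM were added for 60 min, then detection buffer for 10 min, then anti-SAH-Lumi4-Tb and SAH-d2 for 60 min, all at 25 °C. The TR-FRET 665/620 nm ratio was read. % inhibition was scaled between vehicle and positive control; dose–response in duplicate, fitted for IC50.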

Another data set has as its system H460^WT. The conditions noted are these: WT group, in vivo; cited from earlier work.
A further data set has as its system H460^R231Q. The settings on record: R231Q group, in vivo; cited from earlier work.

Where only a bound is given, the exact number is not on record here.

Sequence of DOT1L^WT (Q8TEK3 whole entry): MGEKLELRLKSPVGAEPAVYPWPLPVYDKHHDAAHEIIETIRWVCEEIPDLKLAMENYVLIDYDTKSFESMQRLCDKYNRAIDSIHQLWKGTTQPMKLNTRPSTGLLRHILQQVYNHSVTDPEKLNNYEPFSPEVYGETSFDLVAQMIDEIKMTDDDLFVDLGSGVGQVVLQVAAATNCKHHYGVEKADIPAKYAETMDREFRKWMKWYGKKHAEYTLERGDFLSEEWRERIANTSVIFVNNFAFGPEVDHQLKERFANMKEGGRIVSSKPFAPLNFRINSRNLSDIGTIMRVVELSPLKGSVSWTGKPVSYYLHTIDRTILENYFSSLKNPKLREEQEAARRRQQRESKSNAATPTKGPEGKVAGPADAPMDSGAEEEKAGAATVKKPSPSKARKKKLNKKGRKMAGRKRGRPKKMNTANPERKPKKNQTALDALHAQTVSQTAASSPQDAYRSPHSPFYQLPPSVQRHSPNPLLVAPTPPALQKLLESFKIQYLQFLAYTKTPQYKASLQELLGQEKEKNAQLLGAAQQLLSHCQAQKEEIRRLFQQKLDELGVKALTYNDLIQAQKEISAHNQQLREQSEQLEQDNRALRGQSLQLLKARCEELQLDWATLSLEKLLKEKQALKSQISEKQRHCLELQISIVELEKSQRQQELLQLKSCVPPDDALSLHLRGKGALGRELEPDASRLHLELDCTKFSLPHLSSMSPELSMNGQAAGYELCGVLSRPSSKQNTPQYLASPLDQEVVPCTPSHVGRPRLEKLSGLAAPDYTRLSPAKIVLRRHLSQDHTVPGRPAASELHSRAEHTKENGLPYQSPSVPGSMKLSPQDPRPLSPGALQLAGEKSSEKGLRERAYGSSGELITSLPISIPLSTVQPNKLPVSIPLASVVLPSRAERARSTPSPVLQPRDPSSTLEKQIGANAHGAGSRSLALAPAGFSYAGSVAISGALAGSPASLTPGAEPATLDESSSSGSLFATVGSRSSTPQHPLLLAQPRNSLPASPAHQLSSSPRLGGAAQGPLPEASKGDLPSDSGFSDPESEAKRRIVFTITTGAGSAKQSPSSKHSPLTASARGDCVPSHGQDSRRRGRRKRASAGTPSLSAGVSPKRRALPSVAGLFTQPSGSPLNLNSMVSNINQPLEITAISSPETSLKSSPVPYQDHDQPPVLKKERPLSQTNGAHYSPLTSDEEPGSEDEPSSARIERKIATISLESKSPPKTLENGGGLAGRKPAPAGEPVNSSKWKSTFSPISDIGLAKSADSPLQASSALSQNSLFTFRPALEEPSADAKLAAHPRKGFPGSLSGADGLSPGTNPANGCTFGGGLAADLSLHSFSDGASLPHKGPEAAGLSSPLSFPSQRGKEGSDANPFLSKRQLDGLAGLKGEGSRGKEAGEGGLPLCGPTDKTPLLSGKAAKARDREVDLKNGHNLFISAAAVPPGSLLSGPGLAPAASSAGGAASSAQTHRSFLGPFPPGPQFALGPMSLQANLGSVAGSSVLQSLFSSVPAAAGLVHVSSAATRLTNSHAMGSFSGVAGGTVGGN

For `CC(C)N(C[C@H]1O[C@@H](n2cnc3c(N)ncnc32)[C@H](O)[C@@H]1O)C1CC2CN(C(=O)Nc3ccc(NC(=O)C(C)(C)C)cc3)CC2C1` (stereo partly shown) [Compound 5], the “inhibitory activity against DOT1L^R231Q in WB assay” value in data set [1] (H3K79me2 level, H460^R231Q cells) is on record as “moderate inhibitory activity”. Further, the IC50 in the data set with H460^R231Q cells was 37.9 ± 3.09 µmol/L; in the data set with H460^WT cells, > 100 µmol/L.

Consider `CC(C)N(C[C@H]1O[C@@H](n2cnc3c(N)ncnc32)[C@H](O)[C@@H]1O)C1CC2CN(Cc3c(F)cc(Br)cc3F)CC2C1` (stereo partly shown) [Compound 11], for which the IC50 in the data set on H460^R231Q cells was 68.2 ± 3.03 µmol/L; with H460^WT cells, > 100 µmol/L.

As for `CC(C)(C)C(=O)Nc1ccc2[nH]c(CN3CCC(N(CCCN4CCC(O)CC4)C[C@H]4O[C@@H](n5cnc6c(N)ncnc65)[C@H](O)[C@@H]4O)CC3)nc2c1` [Compound 36], the “H3K79me2 level mediated by DOT1L^R231Q” value in data set [1] (5 μmol/L, WB) is given as “significantly reduced”. In addition, the IC50 in the data set on H460^R231Q cells stood at 8.76 ± 0.61 µmol/L.

On to `CC(C)N(C[C@H]1O[C@@H](n2cnc3c(N)ncnc32)[C@H](O)[C@@H]1O)[C@H]1C[C@@H](CCc2nc3cc(C(C)(C)C)ccc3[nH]2)C1` [EPZ5676], for which, in data set [2], the clearance is 4.08 L/h/kg and the “oral bioavailability (F)” value was 0%.

Consider `CC(C)N(CCCNC(=O)Nc1ccc(C(C)(C)C)cc1)C[C@H]1O[C@@H](n2cc(Br)c3c(N)ncnc32)[C@H](O)[C@@H]1O` [SGC0946], for which the “H3K27me3, H3K9me2, H3K4me1 and H3K36me2 levels” value in data set [3] is on record as “remained relatively unchanged”. The IC50 was found to be 0.0184 µM against DOT1L^WT, 38 ± 5.24 µmol/L with H460^R231Q cells and 9.18 ± 0.11 µmol/L in the data set with H460^WT cells. The “H3K79me2 level (WB of common histone H3 modifications)” value in data set [1] (H460^R231Q cells, Fig. 7) is listed as “decrease”. In addition, the TGI is recorded as 44.4% in the data set on H460^WT and 26.5% in the data set with H460^R231Q.
